We go through 14 compounds from ChEMBL document CHEMBL3244135, “11,12-Secoprostaglandins. 1. Acylhydroxyalkanoic acids and related compounds” (J Med Chem, 1977).

SMILES strings stand for the structures. Bounds are passed on as bounds.

For one series, the species on record is Mus musculus. Description: Binding affinity to prostanoid receptor in [8-14C]-adenine-treated CD-1 mouse ovary assessed as increase in c-AMP production at 100 ug/mL after 30 mins by paper chromatographic analysis in presence of phosphodiesterase inhibitor theophylline. The format is tissue-based. Conditions: Female gonad. Put shortly: (§1)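 Virgin CD-1 female mice over 70 days old; three ovaries (15-25 mg), denuded of fat, preincubated 1 h at 37 °C in 2 ml aerated Krebs–Ringer phosphate pH 7.2 with 1 μCi adenine-8-14C. Theophylline (0.2 ml of 0.05 M stock) and compound in Me2SO then added, 30 min at 37 °C. Stopped with trichloroacetic acid; cAMP-14C isolated, paper chromatography; expressed as fold over untreated ovaries.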
As to `CCCCCC(O)C#CCC(CCCCCCC(=O)O)C(C)=O` (centres undefined), the fold change (FC) came out at 7.

With `CCCCCC(=O)CCCC(CCCCCCC(=O)O)C(C)=O` (centres undefined), the fold change (FC) stood at 9.

For the compound `CCCCC[C@@H](O)C#CCC(CCCCCCC(=O)O)C(C)=O` (some centres undefined), the fold change (FC) amounted to 3.

On to `CC(=O)C(CCCCCCC(=O)O)CCCC1(O)CCCCC1` (centres undefined), for which the fold change (FC) came out at 4.

Take `CCCCCCCC(O)CCCC(CCCCCCC(=O)O)C(C)=O` (centres undefined): the fold change (FC) worked out at 39.

Take `CC(=O)C(CCCCCCC(=O)O)CCCC(C)O` (centres undefined): the fold change (FC) was determined as 1.

With `CC(=O)C(CCCCCCC(=O)O)CCCC(O)CCc1ccccc1` (centres undefined), the fold change (FC) was 2.

As to `CCCCCC(O)CCCC(CO)CCCCCCC(=O)O` (centres undefined), the fold change (FC) worked out at 18.

In the case of `CCCC(O)CCCCCC(CCCCCCC(=O)O)C(C)=O` (centres undefined), the fold change (FC) worked out at 8.

Turning to `CCCCC[C@H](O)CCCC(CCCCCCC(=O)O)C(C)=O` (some centres undefined), the fold change (FC) was 29.

With `CCCCCC[C@@H](O)C/C=C/CCCCCCCC(=O)O`, the fold change (FC) worked out at 2.

Consider `CC(=O)C(CCCCO)CCCCCCC(=O)O` (centres undefined), for which the fold change (FC) is 1.

The next series is filed under the species Mus musculus. Description: Binding affinity to prostanoid receptor in [8-14C]-adenine-treated CD-1 mouse ovary assessed as increase in c-AMP production at 200 ug/mL after 30 mins by paper chromatographic analysis in presence of phosphodiesterase inhibitor theophylline. The format is tissue-based. Conditions: Female gonad. The essentials: as §1
`CCCCCC[C@@H](O)C/C=C/CCCCCCCC(=O)O`: the fold change (FC) came to 1.

The target of the next series is T1, 15-hydroxyprostaglandin dehydrogenase [NAD(+)] (Homo sapiens, UniProt P15428).
T1 sequence (P15428 whole entry): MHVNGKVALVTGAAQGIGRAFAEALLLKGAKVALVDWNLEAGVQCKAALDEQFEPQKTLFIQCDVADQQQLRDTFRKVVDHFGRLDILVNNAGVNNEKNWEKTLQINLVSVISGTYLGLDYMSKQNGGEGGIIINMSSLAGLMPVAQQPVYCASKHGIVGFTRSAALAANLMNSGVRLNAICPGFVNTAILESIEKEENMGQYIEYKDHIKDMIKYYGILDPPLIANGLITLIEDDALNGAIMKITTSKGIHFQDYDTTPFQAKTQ
Description: Stability of the compound assessed as prostaglandin 15-hydroxydehydrogenase (unknown origin)-mediated metabolite formation. Type of series: ADME.
Settings: not given
Consider `CCCCC[C@H](O)C#CCC(CCCCCCC(=O)O)C(C)=O` (some centres undefined), for which the Stability result is on record as “Stable”.

As for `CCCCCC(O)C#CCC(CCCCCCC(=O)O)C(C)=O` (centres undefined), the Stability result is listed as “Stable”.

For `CCCCCC(=O)CCCC(CCCCCCC(=O)O)C(C)=O` (centres undefined), the Stability entry is recorded as “Stable”.

Consider `CCCCC[C@@H](O)C#CCC(CCCCCCC(=O)O)C(C)=O` (some centres undefined), for which the Stability result is “Stable”.

With `CC(=O)C(CCCCCCC(=O)O)CCCC1(O)CCCCC1` (centres undefined), the Stability result is listed as “Stable”.

With `CCCCCC(O)CCCC(CCCCCCC(=O)O)C(C)=O` (mixture of isomers), the Stability entry was “Stable”.

As to `CCCCCCCC(O)CCCC(CCCCCCC(=O)O)C(C)=O` (centres undefined), the Stability entry is listed as “Stable”.

Regarding `CC(=O)C(CCCCCCC(=O)O)CCCC(C)O` (centres undefined), the Stability result is “Stable”.

`CC(=O)C(CCCCCCC(=O)O)CCCC(O)CCc1ccccc1` (centres undefined): the Stability result is reported as “Stable”.

Take `CCCCCC(O)CCCC(CO)CCCCCCC(=O)O` (centres undefined): the Stability result is listed as “Stable”.

In the case of `CCCC(O)CCCCCC(CCCCCCC(=O)O)C(C)=O` (centres undefined), the Stability result is given as “Stable”.

Turning to `CCCCC[C@H](O)CCCC(CCCCCCC(=O)O)C(C)=O` (some centres undefined), the Stability result is “Stable”.

Consider `CC(=O)C(CCCCO)CCCCCCC(=O)O` (centres undefined), for which the Stability result is “Stable”.

Another series is filed under the species Rattus norvegicus. Description: Binding affinity to prostanoid receptor in Holtzman rat lipocytes assessed as compound equivalent to 1 ng cold PGE1 in displacing [3H]-PGE1 from receptor after 30 mins. Type of series: cell-based. Particulars: in the assay text read “after 60 mins” for “after 30 mins”. Put shortly: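 Test compound at appropriate concentrations incubated with 0.4 ng [3H]-PGE1 and 125 μg rat lipocyte binding preparation for 60 min at 37 °C. Bound [3H]-PGE1 then measured.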
Consider `CCCCCC(=O)CCCC(CCCCCCC(=O)O)C(C)=O` (centres undefined), for which the Activity stood at 7 µgequiv.

On to `CC(=O)C(CCCCCCC(=O)O)CCCC1(O)CCCCC1` (centres undefined), for which the Activity was greater than 125 µgequiv.

Take `CCCCCCCC(O)CCCC(CCCCCCC(=O)O)C(C)=O` (centres undefined): the Activity came to 6.6 µgequiv.

Regarding `CC(=O)C(CCCCCCC(=O)O)CCCC(C)O` (centres undefined), the Activity is greater than 100 µgequiv.

With `CCCCCC(O)CCCC(CO)CCCCCCC(=O)O` (centres undefined), the Activity turned out to be 4.6 µgequiv.

`CCCC(O)CCCCCC(CCCCCCC(=O)O)C(C)=O` (centres undefined): the Activity was 65 µgequiv.

`CCCCC[C@H](O)CCCC(CCCCCCC(=O)O)C(C)=O` (some centres undefined): the Activity was 3.2 µgequiv.

Consider `CC(=O)C(CCCCO)CCCCCCC(=O)O` (centres undefined), for which the Activity was 450 µgequiv.

A further series is filed under the species Mus musculus. Description: Binding affinity to prostanoid receptor in [8-14C]-adenine-treated CD-1 mouse ovary assessed as increase in c-AMP production at 50 ug/mL after 30 mins by paper chromatographic analysis in presence of phosphodiesterase inhibitor theophylline. Type of series: tissue-based. Particulars: Female gonad. The essentials: as §1
Regarding `CCCCCC[C@@H](O)C/C=C/CCCCCCCC(=O)O`, the fold change (FC) worked out at 2.

For another series, the species on record is Mus musculus. Description: Binding affinity to prostanoid receptor in [8-14C]-adenine-treated CD-1 mouse ovary assessed as increase in c-AMP production at 25 ug/mL after 30 mins by paper chromatographic analysis in presence of phosphodiesterase inhibitor theophylline. Particulars: Female gonad. The format is tissue-based. The essentials:
as §1
As for `CCCCC[C@H](O)C#CCC(CCCCCCC(=O)O)C(C)=O` (some centres undefined), the fold change (FC) was 7.

For the compound `CCCCCC(O)C#CCC(CCCCCCC(=O)O)C(C)=O` (centres undefined), the fold change (FC) worked out at 4.

As to `CCCCCC(=O)CCCC(CCCCCCC(=O)O)C(C)=O` (centres undefined), the fold change (FC) was 4.

Regarding `CCCCC[C@@H](O)C#CCC(CCCCCCC(=O)O)C(C)=O` (some centres undefined), the fold change (FC) came out at 3.

As for `CC(=O)C(CCCCCCC(=O)O)CCCC1(O)CCCCC1` (centres undefined), the fold change (FC) was determined as 3.

As to `CCCCCCCC(O)CCCC(CCCCCCC(=O)O)C(C)=O` (centres undefined), the fold change (FC) was determined as 37.

`CC(=O)C(CCCCCCC(=O)O)CCCC(C)O` (centres undefined): the fold change (FC) was determined as 1.

As for `CC(=O)C(CCCCCCC(=O)O)CCCC(O)CCc1ccccc1` (centres undefined), the fold change (FC) came out at 1.

As for `CCCCCC(O)CCCC(CO)CCCCCCC(=O)O` (centres undefined), the fold change (FC) came out at 9.

Take `CCCC(O)CCCCCC(CCCCCCC(=O)O)C(C)=O` (centres undefined): the fold change (FC) was 4.

As to `CCCCC[C@H](O)CCCC(CCCCCCC(=O)O)C(C)=O` (some centres undefined), the fold change (FC) worked out at 25.

In the case of `CC(=O)C(CCCCO)CCCCCCC(=O)O` (centres undefined), the fold change (FC) came to 1.

Another series has as its system Canis familiaris. Description: Renal vasodilatory activity in dog assessed as increase in renal blood flow at 0.5 mg/kg/min, iv administered as infusion relative to control. The format is functional, Canis lupus familiaris, Kidney.
Settings: not given
Put shortly:
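Anesthetized dogs given intravenous infusion of 0.5 mg/kg/min. Renal blood flow measured electromagnetically in a single kidney. Read-out is the maximum increase above the control flow value.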
With `CCCCCC(O)CCCC(CCCCCCC(=O)O)C(C)=O` (mixture of isomers), the Activity was determined as 92 mL/min.

A further series is filed under the species Mus musculus. Description: Binding affinity to prostanoid receptor in [8-14C]-adenine-treated CD-1 mouse ovary assessed as increase in c-AMP production at 10 ug/mL after 30 mins by paper chromatographic analysis in presence of phosphodiesterase inhibitor theophylline. The format is tissue-based. Particulars: Female gonad. Put shortly:
as §1
As to `CCCCC[C@H](O)C#CCC(CCCCCCC(=O)O)C(C)=O` (some centres undefined), the fold change (FC) was determined as 3.

In the case of `CCCCCC(O)C#CCC(CCCCCCC(=O)O)C(C)=O` (centres undefined), the fold change (FC) was determined as 2.

On to `CCCCCC(=O)CCCC(CCCCCCC(=O)O)C(C)=O` (centres undefined), for which the fold change (FC) was determined as 2.

Turning to `CCCCC[C@@H](O)C#CCC(CCCCCCC(=O)O)C(C)=O` (some centres undefined), the fold change (FC) was found to be 2.

As to `CC(=O)C(CCCCCCC(=O)O)CCCC1(O)CCCCC1` (centres undefined), the fold change (FC) is 1.

As for `CCCCCCCC(O)CCCC(CCCCCCC(=O)O)C(C)=O` (centres undefined), the fold change (FC) turned out to be 19.

Regarding `CC(=O)C(CCCCCCC(=O)O)CCCC(O)CCc1ccccc1` (centres undefined), the fold change (FC) is 1.

On to `CCCCCC(O)CCCC(CO)CCCCCCC(=O)O` (centres undefined), for which the fold change (FC) is 8.

Turning to `CCCC(O)CCCCCC(CCCCCCC(=O)O)C(C)=O` (centres undefined), the fold change (FC) stood at 4.

As for `CCCCC[C@H](O)CCCC(CCCCCCC(=O)O)C(C)=O` (some centres undefined), the fold change (FC) was determined as 19.

Another series deals with Cavia porcellus. Description: Inhibition of collagen-induced platelet aggregation in po dosed guinea pig. The format is functional.
Settings: not given
Put shortly:
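Test compound given orally to guinea pigs. Collagen-induced platelet aggregation then measured. Potency expressed as ED50 in mg/kg.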
On to `CCCCCC(O)CCCC(CCCCCCC(=O)O)C(C)=O` (mixture of isomers), for which it took a dose of 6.5 mg/kg to reach the 50% effect level (ED50).
